Results from ChEMBL document CHEMBL1124549, “N-azamonobactams. 2. Synthesis of some N-iminoacetic acid and N-glycyl analogues” (1989).

How the values were obtained:
Format in all cases: functional
Serratia marcescens [1] = test: In vitro antibacterial activity against MOR-84-41 strain of Serratia marcescens
Procedure, shortened: (§1)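 Agar dilution on Mueller-Hinton agar holding 2-fold decreasing drug concentrations. Agar surfaces were spot-inoculated with (1-5) × 10^4 CFU per strain using a replicating device. Plates were incubated 18 h at 35 °C. MIC was recorded as the lowest concentration inhibiting growth of the strain.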

Morganella morganii [2] = test: In vitro antibacterial activity against MOR-84-45 strain of Morganella morganii; procedure, shortened: as §1
Klebsiella pneumoniae [3] = test: In vitro antibacterial activity against CMC-84-31 strain of Klebsiella pneumoniae; procedure, shortened: as §1
[4] = In vitro antibacterial activity against IO-83-21 strain of Proteus rettgeri; settings: Providencia rettgeri; procedure, shortened: as §1
Enterobacter cloacae [5] = test: In vitro antibacterial activity against VGH-84-39 strain of Enterobacter cloacae
Escherichia coli [6] = test: In vitro antibacterial activity against VGH-84-19 strain of Escherichia coli; procedure, shortened: as §1
Morganella morganii [7] = test: In vitro antibacterial activity against CMC-84-38 strain of Morganella morganii; procedure, shortened: as §1
Morganella morganii [8] = test: In vitro antibacterial activity against VGH-84-12 strain of Morganella morganii; procedure, shortened: as §1
Serratia marcescens [9] = test: In vitro antibacterial activity against CMC-83-74 strain of Serratia marcescens; procedure, shortened: as §1
Klebsiella pneumoniae [10] = test: In vitro antibacterial activity against IO-83-5 strain of Klebsiella pneumoniae; procedure, shortened: as §1
Enterobacter cloacae [11] = test: In vitro antibacterial activity against MOR-84-30 strain of Enterobacter cloacae
Escherichia coli [12] = test: In vitro antibacterial activity against CMC-84-50 strain of Escherichia coli; procedure, shortened: as §1
Providencia stuartii = test: In vitro antibacterial activity against CMC-83-3 strain of Providencia stuartii; procedure, shortened: as §1
Klebsiella pneumoniae [13] = test: In vitro antibacterial activity against MOR-84-24 strain of Klebsiella pneumoniae; procedure, shortened: as §1
Enterobacter cloacae [14] = test: In vitro antibacterial activity against K-84-10 strain of Enterobacter cloacae
Citrobacter koseri = test: In vitro antibacterial activity against J-82-24 strain of Citrobacter diversus; procedure, shortened: as §1
Serratia marcescens [15] = test: In vitro antibacterial activity against IO-83-63 strain of Serratia marcescens; procedure, shortened: as §1
Escherichia coli [16] = test: In vitro antibacterial activity against MOR-84-20 strain of Escherichia coli; procedure, shortened: as §1
Escherichia coli [17] = test: In vitro antibacterial activity against ATCC 25922 strain of Escherichia coli; procedure, shortened: as §1

Measured: MIC

CO/N=C(/C(=O)NC1CN(/N=C/C(=O)O)C1=O)c1csc(N)n1 (stereo unspecified)
32 µg/mL: Enterobacter cloacae [11]
0.12 µg/mL: [4]
2 µg/mL: Klebsiella pneumoniae [3] | Escherichia coli [6] | Escherichia coli [12] | Providencia stuartii | Escherichia coli [16]
4 µg/mL: Serratia marcescens [1] | Morganella morganii [8] | Klebsiella pneumoniae [10] | Enterobacter cloacae [14] | Citrobacter koseri
16 µg/mL: Morganella morganii [2] | Serratia marcescens [9]
8 µg/mL: all other assays above

CO/N=C(/C(=O)NC1CN(NCC(=O)O)C1=O)c1csc(N)n1 (stereo unspecified)
64 µg/mL: [4]
> 128 µg/mL: all other assays above

C=CCOC(=O)CNN1CC(NC(=O)/C(=N/OC)c2csc(N)n2)C1=O (stereo unspecified)
4 µg/mL: Escherichia coli [12]
32 µg/mL: Serratia marcescens [1] | Morganella morganii [7] | Providencia stuartii | Serratia marcescens [15]
64 µg/mL: Morganella morganii [8] | Enterobacter cloacae [11]
128 µg/mL: Morganella morganii [2] | Serratia marcescens [9]
16 µg/mL: Enterobacter cloacae [5] | Klebsiella pneumoniae [13] | Citrobacter koseri
0.5 µg/mL: [4]
8 µg/mL: all other assays above

C[C@H]1[C@H](NC(=O)/C(=N\OC(C)(C)C(=O)O)c2csc(N)n2)C(=O)N1S(=O)(=O)O [AZTREONAM]
0.002 µg/mL: [4]
0.015 µg/mL: Morganella morganii [2] | Morganella morganii [7] | Providencia stuartii
0.25 µg/mL: Serratia marcescens [9]
0.03 µg/mL: Klebsiella pneumoniae [3] | Morganella morganii [8] | Citrobacter koseri
0.06 µg/mL: Serratia marcescens [1] | Escherichia coli [6] | Escherichia coli [12] | Klebsiella pneumoniae [13] | Escherichia coli [16] | Escherichia coli [17]
